# Measurements collected from several papers.
# Compare with care: the assays were run in different laboratories.
# Target: Protein kinase C zeta type (PRKCZ, Homo sapiens, UniProt Q05513)
Structure (SMILES),effect on,action,method,tested at,endpoint,value
O=C1Nc2ccc(Cl)cc2C1=Cc1cc(Cl)c(O)c(Cl)c1,cell-free assay,,,0.5 µM,remaining signal,95.3%
CC(C)(C)c1nc2c(s1)c1nc(N)ncc1c1ccc(NS(=O)(=O)c3c(F)cccc3F)c(F)c12,enzyme activity,inhibitor,radiometric,1 µM,remaining activity,107%
CC/C(=N\NC(=O)NCc1cccc(O)c1)c1ccc(O)c(C)c1O,enzyme activity,inhibitor,,0.1 µM,inhibition,11%
O=C(Nc1cnn(-c2csc(C(=O)NC3COC3)c2)c1)Nc1c(F)cccc1Cl,enzyme activity,inhibitor,,5 µM,remaining activity,93.6%
Cc1ccc(-n2nc(C(C)(C)C)cc2NC(=O)Nc2ccc(OCCN3CCOCC3)c3ccccc23)cc1,enzyme activity,inhibitor,,10 µM,inhibition,-3%
CCCCNc1ncc2c(-c3ccc(F)cc3)nn(C[C@H]3CC[C@H](N)CC3)c2n1,target engagement in cells,inhibitor,chemoproteomics,20 mM,inhibition,-19.6%
CCCOc1ccc(OC)c(F)c1C(=O)c1ccc(C(=O)N[C@@H]2CNC[C@H]2NC(=O)c2ccc3[nH]ncc3c2)cc1,enzyme activity,inhibitor,,10 µM,remaining activity,60%
CCN1CCC2(CC1)NC(=O)c1c(c3ccc(Cl)c(Cl)c3n1C)C2C#N (racemic),thermal stability,,DSF,10 µM,ΔTm,0.1 °C
CN(c1ncccc1CNc1nc(Nc2ccc3c(c2)CC(=O)N3)ncc1C(F)(F)F)S(C)(=O)=O,enzyme activity,inhibitor,,1 µM,inhibition,0%
Nc1nc(NC2CCCCC2)sc1C(=O)c1ccccc1,enzyme activity,inhibitor,,10 µM,remaining activity,83%
COc1cc(Nc2cnc(C#N)c(O[C@H](C)CN(C)C)n2)ncc1-c1cnn(C)c1,enzyme activity,inhibitor,radiometric,10 µM,remaining activity,79%
Cc1ccc(Nc2nccc(N(C)c3ccc4c(C)n(C)nc4c3)n2)cc1S(N)(=O)=O,enzyme activity,inhibitor,,10 µM,inhibition,-2%
COc1cc(-c2cc(-c3ccc(N4CCNCC4)cc3)cnc2C)cc(OC)c1OC,enzyme activity,inhibitor,,1 µM,inhibition,3%
CCC1(CC)NC(=O)c2c(c3ccc(Cl)c(Cl)c3n2C)C1C#N (centres unmarked),thermal stability,,DSF,10 µM,ΔTm,-0.4 °C
Cn1c(=O)n(-c2ccc(C(C)(C)C#N)cc2)c2c3cc(-c4cnc5ccccc5c4)ccc3ncc21,enzyme activity,inhibitor,,10 µM,remaining activity,123%
Cn1c2c(c3ccc(Cl)c(Cl)c31)C(C#N)C1(CCCC1)NC2=O (centres unmarked),thermal stability,,DSF,10 µM,ΔTm,-0.2 °C
COc1cc2ncnc(Nc3ccc(Oc4ccccc4)cc3C)c2cc1OC,enzyme activity,inhibitor,,1 µM,inhibition,3%
